{"source": "ChEMBL document CHEMBL4732170", "about": "“Discovery of Small-Molecule Antagonists of the PWWP Domain of NSD2” (J Med Chem, 2021)", "key": {"[1]": {"target": "DNA mismatch repair protein Msh6 (Homo sapiens) (UniProt P52701)", "sequence (P52701 whole entry, the tested form may be a part)": "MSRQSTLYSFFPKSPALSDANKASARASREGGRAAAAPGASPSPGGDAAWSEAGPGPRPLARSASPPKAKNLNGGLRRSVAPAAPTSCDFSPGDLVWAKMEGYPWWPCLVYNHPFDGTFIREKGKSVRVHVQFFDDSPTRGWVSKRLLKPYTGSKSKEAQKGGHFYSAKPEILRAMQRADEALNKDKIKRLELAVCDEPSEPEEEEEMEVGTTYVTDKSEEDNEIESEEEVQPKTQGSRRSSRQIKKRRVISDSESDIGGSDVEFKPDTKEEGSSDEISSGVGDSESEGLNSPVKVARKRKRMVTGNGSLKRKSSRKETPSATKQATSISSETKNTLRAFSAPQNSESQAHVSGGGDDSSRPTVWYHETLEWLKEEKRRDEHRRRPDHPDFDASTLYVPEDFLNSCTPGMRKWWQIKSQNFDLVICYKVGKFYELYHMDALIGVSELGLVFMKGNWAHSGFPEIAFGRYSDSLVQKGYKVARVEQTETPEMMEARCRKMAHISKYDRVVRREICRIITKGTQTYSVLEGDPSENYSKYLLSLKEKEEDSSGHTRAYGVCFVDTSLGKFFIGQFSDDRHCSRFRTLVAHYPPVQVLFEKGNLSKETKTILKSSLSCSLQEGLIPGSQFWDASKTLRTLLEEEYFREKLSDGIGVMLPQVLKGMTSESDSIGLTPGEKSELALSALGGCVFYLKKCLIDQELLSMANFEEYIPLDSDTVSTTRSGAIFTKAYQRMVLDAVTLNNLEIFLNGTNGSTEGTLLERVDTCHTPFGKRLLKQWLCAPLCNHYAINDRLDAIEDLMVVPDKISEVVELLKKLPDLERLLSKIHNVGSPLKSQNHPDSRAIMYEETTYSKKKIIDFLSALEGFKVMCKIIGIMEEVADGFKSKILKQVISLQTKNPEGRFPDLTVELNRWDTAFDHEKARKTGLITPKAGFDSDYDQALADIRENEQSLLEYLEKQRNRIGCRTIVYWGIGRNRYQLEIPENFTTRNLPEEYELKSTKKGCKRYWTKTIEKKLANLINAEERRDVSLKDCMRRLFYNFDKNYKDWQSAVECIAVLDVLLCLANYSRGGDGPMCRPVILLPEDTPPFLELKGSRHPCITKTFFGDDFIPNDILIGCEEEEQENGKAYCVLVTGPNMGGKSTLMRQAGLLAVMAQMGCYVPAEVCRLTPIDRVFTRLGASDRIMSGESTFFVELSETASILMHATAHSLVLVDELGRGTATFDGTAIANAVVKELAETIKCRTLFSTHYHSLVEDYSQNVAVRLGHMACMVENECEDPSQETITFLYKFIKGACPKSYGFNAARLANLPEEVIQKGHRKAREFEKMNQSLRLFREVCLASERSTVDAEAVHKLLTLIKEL", "assay": "Binding affinity to MSH6 PWWP domain (unknown origin) assessed as aggregation temperature at 400 uM by heating at 25 to 85 degC by differential static light scattering method"}, "[2]": {"target": "T1, Histone-lysine N-methyltransferase NSD2 (Homo sapiens, UniProt O96028)", "T1 sequence (O96028 whole entry)": "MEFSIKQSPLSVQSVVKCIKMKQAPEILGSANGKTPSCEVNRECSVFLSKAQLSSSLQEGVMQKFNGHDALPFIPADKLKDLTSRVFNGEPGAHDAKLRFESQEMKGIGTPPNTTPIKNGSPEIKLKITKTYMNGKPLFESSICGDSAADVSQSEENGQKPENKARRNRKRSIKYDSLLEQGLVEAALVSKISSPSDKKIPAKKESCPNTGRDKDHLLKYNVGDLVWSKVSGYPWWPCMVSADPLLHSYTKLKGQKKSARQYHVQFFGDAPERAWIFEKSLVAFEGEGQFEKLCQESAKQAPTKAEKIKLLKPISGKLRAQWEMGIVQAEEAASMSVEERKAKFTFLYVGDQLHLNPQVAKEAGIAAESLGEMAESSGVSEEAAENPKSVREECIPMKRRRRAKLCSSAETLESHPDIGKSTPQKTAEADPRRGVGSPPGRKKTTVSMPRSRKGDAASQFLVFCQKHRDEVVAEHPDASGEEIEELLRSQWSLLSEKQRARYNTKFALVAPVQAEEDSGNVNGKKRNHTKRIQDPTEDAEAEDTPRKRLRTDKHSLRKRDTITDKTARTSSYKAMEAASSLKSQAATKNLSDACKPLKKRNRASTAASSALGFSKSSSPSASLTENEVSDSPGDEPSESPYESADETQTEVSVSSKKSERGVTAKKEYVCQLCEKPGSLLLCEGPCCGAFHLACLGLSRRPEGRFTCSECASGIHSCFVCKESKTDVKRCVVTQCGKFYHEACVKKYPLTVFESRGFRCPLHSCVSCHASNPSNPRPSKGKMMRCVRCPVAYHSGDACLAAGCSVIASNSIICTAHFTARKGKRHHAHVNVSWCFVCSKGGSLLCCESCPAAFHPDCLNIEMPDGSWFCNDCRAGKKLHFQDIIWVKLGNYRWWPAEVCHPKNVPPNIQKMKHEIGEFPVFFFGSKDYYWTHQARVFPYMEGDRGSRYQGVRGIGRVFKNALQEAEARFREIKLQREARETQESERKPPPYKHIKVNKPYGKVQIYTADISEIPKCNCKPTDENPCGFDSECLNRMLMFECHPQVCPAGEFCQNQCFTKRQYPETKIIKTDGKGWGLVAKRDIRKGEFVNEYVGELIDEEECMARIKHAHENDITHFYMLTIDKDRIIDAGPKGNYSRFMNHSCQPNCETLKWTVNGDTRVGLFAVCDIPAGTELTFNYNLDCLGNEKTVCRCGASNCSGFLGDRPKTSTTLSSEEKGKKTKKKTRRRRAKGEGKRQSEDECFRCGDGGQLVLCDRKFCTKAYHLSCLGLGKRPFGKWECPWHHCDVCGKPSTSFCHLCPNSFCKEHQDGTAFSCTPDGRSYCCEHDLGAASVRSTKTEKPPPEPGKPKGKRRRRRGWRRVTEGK", "assay": "Binding affinity to NSD2 PWWP1 domain (unknown origin) assessed as dissociation constant by isothermal titration calorimetric analysis", "summary_of_the_method": "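Reverse ITC: purified NSD2-PWWP1 (aa 211-350, human, E. coli-expressed, His-tag removed) dialyzed into 20 mM Tris pH 7.5, 100 mM NaCl. Protein at 1 mM titrated into cell holding 40 μM ligand, 1% DMSO in both. Twelve 4 μL injections at 25 °C. Kd from one-binding-site model fit.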"}, "[3]": {"target": "T2, Zinc finger CW-type PWWP domain protein 1 (Homo sapiens) (UniProt Q9H0M4)", "T2 sequence (whole entry)": "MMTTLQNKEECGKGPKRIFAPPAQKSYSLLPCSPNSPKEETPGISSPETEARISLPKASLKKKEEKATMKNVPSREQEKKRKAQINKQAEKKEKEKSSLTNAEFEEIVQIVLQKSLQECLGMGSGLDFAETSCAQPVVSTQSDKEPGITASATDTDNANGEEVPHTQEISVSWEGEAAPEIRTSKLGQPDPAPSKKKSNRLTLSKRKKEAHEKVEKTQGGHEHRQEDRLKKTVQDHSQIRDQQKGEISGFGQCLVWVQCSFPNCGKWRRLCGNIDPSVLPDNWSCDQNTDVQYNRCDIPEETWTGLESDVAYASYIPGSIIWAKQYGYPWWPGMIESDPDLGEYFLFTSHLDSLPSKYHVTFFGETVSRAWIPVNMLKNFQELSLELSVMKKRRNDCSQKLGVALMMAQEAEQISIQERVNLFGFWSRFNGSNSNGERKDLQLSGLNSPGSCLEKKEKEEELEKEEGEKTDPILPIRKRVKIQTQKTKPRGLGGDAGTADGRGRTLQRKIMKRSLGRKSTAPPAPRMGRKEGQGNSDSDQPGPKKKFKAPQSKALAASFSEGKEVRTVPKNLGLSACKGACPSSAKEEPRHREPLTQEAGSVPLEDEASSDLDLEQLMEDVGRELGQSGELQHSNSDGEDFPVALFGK", "assay": "Binding affinity to ZCWPW1 PWWP1 domain (unknown origin) assessed as aggregation temperature at 400 uM by heating at 25 to 85 degC by differential static light scattering method"}, "[4]": {"target": "DNA (cytosine-5)-methyltransferase 3B (Homo sapiens) (UniProt Q9UBC3)", "assay": "Binding affinity to DNMT3b PWWP domain (unknown origin) assessed as aggregation temperature at 400 uM by heating at 25 to 85 degC by differential static light scattering method"}}, "note": "The source made the active and inactive calls. No cut-off for these calls is given here."}
{"smiles": "N#Cc1ccc(C(C(N)=O)N2CCC2c2ccc(Cl)cc2)cc1", "note": "(centres undefined)", "values": [{"measurement": "Activity", "setting": "[1]", "value": "inactive"}, {"measurement": "Kd", "setting": "[2]", "value": 8.9, "unit": "µM"}, {"measurement": "Activity", "setting": "[3]", "value": "inactive"}, {"measurement": "Activity", "setting": "[4]", "value": "inactive"}]}
